# Screening data deposited in PubChem by Broad Institute.
# Shown are actives, neighbours in structure and some others; about 3.4% of the full set was active somewhere.
# E-selectin induc – E-selectin induction in HUVECs, primary screen, imaging, HUVEC, immunofluorescence imaging, single point | normalized: neutral wells 0, TNF-alpha wells 100 | activation, % at 7.58 µM | 260,000 tested, 0.37% active | AID 686992, 2013;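 active means mean E-selectin-positive cell signal at least 10% of the positive control, reached in at least 60% of replicates, without over 20% cell loss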
#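 Read-out basis: % PE-positive cells; Test system: HUVEC primary endothelial cells; Technique: immunofluorescence imaging; Dosing: single-point compound dose.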
# SIRT5 block – SIRT5 desuccinylase inhibitors, primary screen, biochemical, fluorescence imaging, single point, set 5 | inhibition, % at 15 µM | Purified SirT5, succinyl-peptide AMC, trypsin-coupled fluorescence | NAD-dependent protein deacylase sirtuin-5, mitochondrial (Homo sapiens), Q9NXA8 | 330,000 tested, 1.1% active | AID 652115, 2013; in the data active means inhibition above about 15%
# ERAP1 HTS inh – human ERAP1 aminopeptidase inhibitors, primary screen, biochemical, single point, plate reader; Endoplasmic reticulum aminopeptidase 1 (Homo sapiens), Q9NZ08; recombinant ERAP1, Leu-AMC fluorescence, 60 min; inhibition, % at 10.7 µM; 340,000 tested, 0.15% active;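 active means mean replicate inhibition of at least 30%, or all replicates individually reaching that 30% level; inactive means mean below 30% and not every replicate reaching it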;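 further: 0% = neutral control wells and 100% = L-leucinethiol positive control wells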
# S100A4 inh HTS – inhibitors of S100A4-myosin IIA peptide binding, primary screen, biochemical, fluorescence polarization, TAMRA-MyoIIA peptide; Protein S100-A4 (Homo sapiens), P26447; inhibition, % at 10.7 µM; 360,000 tested, 0.14% active; AID 652163, 2013;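 active means mean inhibition of at least 70% across replicates, with every replicate also reaching that level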
#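 System – human S100A4 monomer protein, biochemical binding assay · Buffer or medium – Calcium-containing HEPES buffer, pH 7.2 · Timing – 5 min between mix addition and reading · Also added – TAMRA-labelled myosin IIA heavy-chain peptide probe, 5 nM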
# AF4-AF9 inh – inhibitors of AF4 peptide binding to AF9, primary screen, biochemical, AlphaScreen, biotin-AF4 peptide, FLAG-AF9, single point; inhibition, % at 10 µM; 350,000 tested, 0.47% active;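 active means every replicate reaching a set inhibition limit, whatever the replicate mean, cut at about 25% in these data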;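 further: 0% = plate neutral control median and 100% = total signal loss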
# Target sequence (P42568 whole entry, looked up): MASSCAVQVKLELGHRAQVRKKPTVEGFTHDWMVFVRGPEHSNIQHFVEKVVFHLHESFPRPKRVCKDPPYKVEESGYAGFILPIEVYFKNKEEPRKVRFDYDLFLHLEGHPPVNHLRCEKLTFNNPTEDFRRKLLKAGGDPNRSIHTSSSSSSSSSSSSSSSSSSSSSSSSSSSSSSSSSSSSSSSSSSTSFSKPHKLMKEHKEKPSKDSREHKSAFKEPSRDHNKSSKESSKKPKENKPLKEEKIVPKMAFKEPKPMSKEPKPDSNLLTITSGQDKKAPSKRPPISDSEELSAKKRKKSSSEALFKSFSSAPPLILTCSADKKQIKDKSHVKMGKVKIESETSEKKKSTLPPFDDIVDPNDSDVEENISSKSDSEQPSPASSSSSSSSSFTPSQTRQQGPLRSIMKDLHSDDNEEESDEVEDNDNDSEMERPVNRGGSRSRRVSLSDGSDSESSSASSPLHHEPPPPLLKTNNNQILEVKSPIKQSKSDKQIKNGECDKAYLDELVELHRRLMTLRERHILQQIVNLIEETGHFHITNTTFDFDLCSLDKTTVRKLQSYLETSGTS
# Ecoli rRNA inh – reduced GFP signal of wild-type E. coli, primary screen, bacterial rRNA inhibitor project, GFP/RFP fluorescence, OD600, single point. E. coli WT GFP vs humanized-ribosome RFP mutants, 24 h; active compounds read low; DMSO median 0, no signal -100. GFP signal change (wild-type ribosome), % (concentration not given with the values). 350,000 tested, 1.6% active. AID 720706, 2013;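 active means significant combined selectivity score with lowered wild-type GFP, culture density cut under 30%, mutant RFP and density less affected; inactive means any of these conditions unmet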
# * marks the source's active call; other numbers are inactive results; x = no result given.
SMILES,E-selectin induc,SIRT5 block,ERAP1 HTS inh,S100A4 inh HTS,AF4-AF9 inh,Ecoli rRNA inh
COc1cccc(CNC(=O)[C@@H]2CCCN2)c1,0,25*,-2,2,-2,3
CCC(=O)Nc1ccc2c(c1)C(=O)N(C)C[C@@H](OC)[C@@H](C)CN(CCC(F)(F)F)[C@H](C)CO2,0,16*,4,-3,-3,0
O=C(NCc1ccc(Cl)cc1)c1ccc2ccccc2n1,x,-2,4,4,-4,1
Cc1ccc(C(=O)C(C)OC(=O)Cc2n[nH]c(=O)c3ccccc23)cc1 (centres undefined),x,-4,5,-30,2,-5
CCCc1cn(CC[C@@H]2CC[C@H](NC(=O)C3CCCC3)[C@H](CO)O2)nn1,0,7,1,116*,-3,1
CCCCNC(=S)NCC(c1ccccc1)c1c[nH]c2ccccc12 (centres undefined),0,-4,-1,35,1,-49*
COc1cccc(C(=O)NNC(=O)Cc2ccc(Cl)cc2)c1,0,-3,-2,3,-3,-21*
Cc1csc2ncnc(N3CCN(C(=S)Nc4ccc(C(F)(F)F)cc4)CC3)c12,0,-3,x,-2,2,-31
C[C@@H]1CN([C@H](C)CO)C(=O)Cc2cc(NC(=O)CCCCCC(=O)Nc3ccccc3N)ccc2O[C@@H]1CN(C)Cc1ccc(C(F)(F)F)cc1,0,x,1,-14,0,-3
CCC(=O)N1[C@@H]2c3ccc(-c4ccncc4)c(=O)n3C[C@H]1[C@H](CO)[C@H]2C(=O)NC1Cc2ccccc2C1,0,-65,8,154*,-11,-2
O=C(CNC(=O)c1ccc(Br)cc1)NC1=NCCS1,x,-1,-5,-4,0,-5
COc1ccc(C2/C=C\CN(C(=O)Nc3ccccc3)CC(=O)N2Cc2ccc(F)cc2)cc1 (centres undefined),1,-1,0,-2,5,-27*
CCCCN(C)CCNS(=O)(=O)c1ccc2c(c1)n(C)c(=O)c(=O)n2C,164*,3,-1,-1,-3,6
COc1cccc(CN(C)C[C@@H]2OCc3cn(nn3)CCCC(=O)N([C@@H](C)CO)C[C@@H]2C)c1,0,x,x,x,x,-1
C[C@H](NC(=O)c1nc[nH]c1C(=O)N1CCN(C(=O)OC(C)(C)C)CC1)C(=O)OCc1ccccc1,x,0,2,0,-1,-1
COc1ccc(CC(=O)Nc2nc(-c3cc(OC)ccc3OC)cs2)cc1,x,9,-1,-5,2,-22*
Nn1cnc2c(c1=O)C1(CCCCC1)Cc1ccccc1-2,0,x,x,x,x,x
CO[C@@H]1CN(C)C(=O)c2ccc(NC(=O)C3CCOCC3)cc2OC[C@H](C)N(Cc2cccnc2)C[C@H]1C,0,x,2,4,-2,-4
COc1ccc(N=C2S/C(=C\c3ccc(OCC(=O)O)cc3)C(=O)N2CCc2c[nH]c3ccccc23)cc1,x,50*,5,3,35*,-3
C[C@@H]1CN([C@H](C)CO)C(=O)CCCn2nncc2CO[C@H]1CN(C)C(=O)Nc1cccc2ccccc12,0,76*,0,6,1,5
COc1ccc(-c2ccc3c(c2)[C@@H]2[C@@H](CCN2C(=O)C2CCC2)[C@H](CO)N3C)cc1,0,x,x,x,33*,-25
C[C@H](CO)N1C[C@H](C)[C@H](CN(C)CC2CC2)Oc2cc(C3=CCCC3)ccc2S1(=O)=O,2,2,1,4,2,3
C[C@H]1CN([C@@H](C)CO)S(=O)(=O)c2ccc(C#CCN(C)C)cc2O[C@@H]1CN(C)C(=O)C1CCC1,1,6,1,-6,-1,0
O=C(NC1=NCCS1)c1sc2ccccc2c1Cl,x,-1,6,2,-5,-31*
COc1cc(NC(=O)Cn2nc(C(F)(F)F)c(Br)c2C)cc([N+](=O)[O-])c1,-1,-3,2,4,0,-15*
O=S(=O)(c1cccs1)N1CCC(CO)(Cc2cccc(F)c2)CC1,x,x,-1,7,0,-23*
C[C@@H]1CCCCO[C@@H](CN(C)Cc2ccc(C(F)(F)F)cc2)[C@@H](C)CN([C@@H](C)CO)C(=O)c2cc(NC(=O)CCCN(C)C)ccc2O1,1,0,3,17,9,2
